Calls of active or inactive are those of the source. The calls are words filed in the database; no cut-off is given here.
Experiments:
[1] = Antiproliferative activity against human taxol-resistant A549-T12 cells expressing tubulin mutant gene after 72 hrs by MTT assay; assay type: functional, cell-based; conditions: A549, 72 h
Summary of the method: (§1)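 Resistant sublines cultured under selection: LoVo^Doxo (doxorubicin-resistant LoVo subclone) in complete Ham's F12 with doxorubicin 0.1 μg/mL; A549-T12 in complete DMEM with taxol 12 nM. Seeded at 8 × 10³ per well, 18 h preincubation, then 72 h compound exposure at 37 °C. MTT read-out.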

HeLa [2] = assay: Cell cycle arrest in human HeLa cells assessed as accumulation of cells at G2/M phase after 24 hrs by propidium iodide staining based flow cytometric analysis; assay type: functional
Summary of the method: (§2)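 HeLa or Jurkat cells (5 × 10⁵, exponential growth) treated 24 h with 31–500 nM compound. Cells fixed in ice-cold 70% ethanol, treated with lysis buffer containing RNase A and 0.1% Triton X-100, then stained with propidium iodide. DNA content measured by flow cytometry to give phase distribution. Mean ± SEM of three independent experiments.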

A549 = assay: Ratio of CA-4 IC50 to compound IC50 for human A549 cells after 72 hrs by MTT assay; assay type: functional
HeLa [3] = assay: Downregulation of cyclin B expression in human HeLa cells at 250 to 500 nM after 48 hrs by Western blot analysis; assay type: functional, cell-based
Summary of the method: (§3)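 HeLa cells treated for 24 or 48 h, washed twice with ice-cold PBS and lysed on ice 30 min; lysates spun at 15000 ×g, 4 °C. Protein (20 μg) resolved by SDS–PAGE on 7.5–15% gels and blotted to PVDF. Specific primary antibodies for 2 h at room temperature, then peroxidase secondary for 60 min, ECL detection. Membranes stripped and reprobed for β-actin as loading control.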

MCF7 = assay: Ratio of CA-4 IC50 to compound IC50 for human MCF7 cells after 72 hrs by MTT assay; assay type: functional
HeLa [4] = assay: Downregulation of Mcl-1 expression in human HeLa cells at 250 to 500 nM after 24 hrs by Western blot analysis; assay type: functional, cell-based; summary of the method: as §3
HeLa [5] = assay: Downregulation of Xiap expression in human HeLa cells at 250 to 500 nM after 24 hrs by Western blot analysis; assay type: functional, cell-based; summary of the method: as §3
HeLa [6] = assay: Induction of apoptosis in human HeLa cells at 500 nM after 24 to 48 hrs by Annexin V-FITC/propidium iodide staining based biparametric cytofluorimetric analysis; assay type: functional, cell-based
Summary of the method: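 HeLa cells treated at 250 or 500 nM for 24 or 48 h, then labelled with annexin-V-FITC (phosphatidylserine) plus propidium iodide. Red and green fluorescence measured by biparametric flow cytometry. Mean ± SEM of three independent experiments.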

HeLa [7] = assay: Induction of apoptosis in human HeLa cells assessed as increase in caspase-3-mediated PARP cleavage at 250 to 500 nM after 24 to 48 hrs by Western blot analysis; assay type: functional, cell-based; summary of the method: as §3
CCRF-CEM = assay: Resistance ratio of IC50 for human vinblastine-resistant CEM/VBL100 cells overexpressing P-glycoprotein to IC50 for human CEM cells; assay type: functional
[8] = Antiproliferative activity against human doxorubicin-resistant LoVo/DX cells overexpressing P-glycoprotein after 72 hrs by MTT assay; assay type: functional, cell-based; summary of the method: as §1
[9] = Growth inhibition of human resting PBL after 72 hrs by MTT assay; assay type: cell-based; conditions: resting peripheral blood lymphocytes (PBL)
[10] = molecular target: T1, M-phase inducer phosphatase 3 (Homo sapiens) (UniProt P30307); assay: Induction of cdc25C phosphorylation in human HeLa cells assessed as cdc2 kinase dephosphorylation at Tyr15 in human HeLa cells at 250 to 500 nM after 24 to 48 hrs by Western blot analysis; assay type: cell-based; summary of the method: as §3
T1 sequence (whole entry): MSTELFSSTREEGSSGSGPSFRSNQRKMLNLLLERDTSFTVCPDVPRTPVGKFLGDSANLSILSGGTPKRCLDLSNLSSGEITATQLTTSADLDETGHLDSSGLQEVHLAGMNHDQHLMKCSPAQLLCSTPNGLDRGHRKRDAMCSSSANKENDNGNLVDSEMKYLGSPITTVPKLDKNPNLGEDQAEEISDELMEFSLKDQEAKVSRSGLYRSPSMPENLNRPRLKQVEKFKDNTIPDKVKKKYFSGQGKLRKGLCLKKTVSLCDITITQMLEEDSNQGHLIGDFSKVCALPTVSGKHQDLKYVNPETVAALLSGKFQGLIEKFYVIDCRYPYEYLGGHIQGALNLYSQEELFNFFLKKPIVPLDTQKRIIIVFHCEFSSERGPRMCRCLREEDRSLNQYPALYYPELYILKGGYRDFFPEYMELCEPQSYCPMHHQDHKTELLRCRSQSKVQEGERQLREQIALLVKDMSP

Jurkat [11] = assay: Cell cycle arrest in human Jurkat cells assessed as accumulation of cells at G2/M phase after 24 hrs by propidium iodide staining based flow cytometric analysis; assay type: functional; summary of the method: as §2
Jurkat [12] = assay: Cell cycle arrest in human Jurkat cells assessed as decrease in accumulation of cells at G1 phase after 24 hrs by propidium iodide staining based flow cytometric analysis; assay type: functional; summary of the method: as §2
[13] = Inhibition of bovine brain tubulin polymerization preincubated for 15 mins by turbidimetric analysis; set-up: species or system Bos taurus
Summary of the method: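 Bovine brain tubulin (10 μM) in glutamate buffer preincubated with varying compound concentrations for 15 min at 30 °C, then chilled to 0 °C. GTP 0.4 mM added and mixtures warmed to 30 °C in a spectrophotometer; assembly followed by turbidity at 350 nm.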

HeLa [14] = assay: Downregulation of Bcl-2 expression in human HeLa cells at 250 to 500 nM after 24 to 48 hrs by Western blot analysis; assay type: functional, cell-based; summary of the method: as §3
HeLa [15] = assay: Induction of apoptosis in human HeLa cells assessed as mitochondrial polarization; assay type: functional, cell-based
HeLa [16] = assay: Cell cycle arrest in human HeLa cells assessed as decrease in accumulation of cells at S phase after 24 hrs by propidium iodide staining based flow cytometric analysis; assay type: functional; summary of the method: as §2
HT-29 [17] = assay: Ratio of CA-4 IC50 to compound IC50 for human HT-29 cells after 72 hrs by MTT assay; assay type: functional
PBL = assay: Growth inhibition of PHA-stimulated human PBL after 72 hrs by MTT assay; assay type: functional
Jurkat [18] = assay: Antiproliferative activity against human Jurkat cells after 72 hrs by MTT assay; assay type: functional, cell-based
Summary of the method: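 Cells seeded at 8 × 10³ per well and incubated 18 h at 37 °C, 5% CO₂, then exposed to a range of compound concentrations for 72 h at 37 °C. Jurkat and HL-60 were grown in RPMI-1640, the others in DMEM, with penicillin, streptomycin and 10% FBS. DMSO stocks (10 mM); DMSO ≤0.25% final. Viability by MTT. […] Mean ± SE of ≥3 independent experiments.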

HT-29 [19] = assay: Antiproliferative activity against human HT-29 cells after 72 hrs by MTT assay; assay type: functional, cell-based; conditions: HT-29, 72 h
HeLa [20] = assay: Induction of apoptosis in human HeLa cells assessed as caspase-3 activation at 250 to 500 nM after 24 to 48 hrs by Western blot analysis; assay type: functional, cell-based; summary of the method: as §3
HL-60 = assay: Ratio of compound IC50 to CA-4 IC50 for human HL60 cells after 72 hrs by MTT assay; assay type: functional
Jurkat [21] = assay: Ratio of compound IC50 to CA-4 IC50 for human Jurkat cells after 72 hrs by MTT assay; assay type: functional
HeLa [22] = assay: Induction of apoptosis in human HeLa cells assessed as ROS production; assay type: functional, cell-based

Structure (SMILES): CCOc1ccc(-c2sc(NC)nc2-c2cc(OC)c(OC)c(OC)c2)cc1
- IC50 [1]: 0.0215 µM
- Activity (HeLa [2]): Dose-dependent effect
- Ratio IC50 (A549): 5
- Activity (HeLa [3]): Active
- Ratio IC50 (MCF7): 15
- Activity (HeLa [4]): Active
- Activity (HeLa [5]): Active
- Activity (HeLa [6]): Active
- Activity (HeLa [7]): Active
- Ratio IC50 (CCRF-CEM): 2.9
- IC50 [8]: 0.0145 µM
- GI50 at 72 h [9]: 0.443 µM
- Activity [10]: Active
- Activity (Jurkat [11]): Dose-dependent effect
- Activity (Jurkat [12]): Dose-dependent effect
- IC50 [13]: 0.89 µM
- Activity (HeLa [14]): Active
- Activity (HeLa [15]): Active
- Activity (HeLa [16]): Dose-dependent effect
- Ratio IC50 (HT-29 [17]): 1000
- GI50 (PBL): 0.12 µM
- IC50 (Jurkat [18]): 0.0017 µM
- IC50 (HT-29 [19]): 0.0032 µM
- Activity (HeLa [20]): Active
- Ratio IC50 (HL-60): 2
- Ratio IC50 (Jurkat [21]): 0.34
- Activity (HeLa [22]): Active

Source: ChEMBL document CHEMBL2202972, “Synthesis and biological evaluation of 2-substituted-4-(3',4',5'-trimethoxyphenyl)-5-aryl thiazoles as anticancer agents” (Bioorg Med Chem, 2012)
